Assay results as given in ChEMBL document CHEMBL1127399, “4,7 beta-Dimethyl-4-azacholestan-3-one (MK-386) and related 4-azasteroids as selective inhibitors of human type 1 5 alpha-reductase” (J Med Chem, 1994).

Legend:
[1] = biological target: T1, 3-oxo-5-alpha-steroid 4-dehydrogenase 2 (Homo sapiens, UniProt P31213); assay: Inhibition of type 2 steroid-5-alpha-reductase
T1 sequence (P31213 whole entry): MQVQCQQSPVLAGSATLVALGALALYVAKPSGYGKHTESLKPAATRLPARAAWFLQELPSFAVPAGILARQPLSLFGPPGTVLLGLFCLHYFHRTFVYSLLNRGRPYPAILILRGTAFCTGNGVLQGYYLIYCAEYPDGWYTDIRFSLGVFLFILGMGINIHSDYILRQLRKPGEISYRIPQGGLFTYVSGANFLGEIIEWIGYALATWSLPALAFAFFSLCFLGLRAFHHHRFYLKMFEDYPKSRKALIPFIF
Outline: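 Baculovirus-expressed recombinant human type 2 5α-reductase preincubated 18 h at 4 °C with inhibitor (1–10 000 nM, serially diluted from ethanol) in 40 mM sodium citrate pH 5.5, 500 μM NADPH, 1 mM DTT, 1 mg/mL BSA. Conversion of [7-³H]testosterone to DHT monitored by HPLC. IC50 averaged over at least three determinations.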

[2] = biological target: T2, 3-oxo-5-alpha-steroid 4-dehydrogenase 1 (Homo sapiens, UniProt P18405); assay: Inhibition of type 1 steroid-5-alpha-reductase
T2 sequence (P18405 whole entry): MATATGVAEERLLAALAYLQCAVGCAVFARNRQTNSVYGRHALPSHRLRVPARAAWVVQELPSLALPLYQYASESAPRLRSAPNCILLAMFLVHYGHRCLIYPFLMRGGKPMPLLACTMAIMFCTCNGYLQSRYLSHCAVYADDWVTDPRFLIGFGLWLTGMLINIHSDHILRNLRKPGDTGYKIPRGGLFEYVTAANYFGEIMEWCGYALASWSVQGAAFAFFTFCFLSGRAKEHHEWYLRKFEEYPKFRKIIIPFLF
Outline: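 Baculovirus-expressed recombinant human type 1 5α-reductase preincubated 18 h at 4 °C with inhibitor (0.1–1000 nM, serial dilutions from ethanol) in 40 mM sodium phosphate pH 7.0, 500 μM NADPH, 1 mM DTT, 1 mg/mL BSA. Reaction started with [7-³H]testosterone (final 0.3 μM) plus NADPH, 90 min at 37 °C; T and DHT separated by HPLC. IC50, mean of ≥3 determinations.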

| Compound | IC50 [1] [nM] | IC50 [2] [nM] |
| --- | --- | --- |
| CCC[C@H]1C=C2NC(=O)CC[C@]2(C)C2CC[C@]3(C)C(C(C)CCCC(C)C)CCC3C21 (stereo not given in full) | 713 | 58 |
| CC(C)CCCC(C)C1CCC2C3C(CC[C@]12C)[C@@]1(C)CCC(=O)NC1C[C@@H]3c1ccccc1 (stereo not given in full) | 443 | > 1000 |
| CCC[C@H]1C=C2N(C)C(=O)CC[C@]2(C)C2CC[C@]3(C)C(C(C)CCCC(C)C)CCC3C21 (stereo not given in full) | 5.4 | 8.4 |
| CC[C@H]1C=C2N(C)C(=O)CC[C@]2(C)C2CC[C@]3(C)C(C(C)CCCC(C)C)CCC3C21 (stereo not given in full) | 2120 | 9.5 |
| CC(C)CCCC(C)C1CCC2C3C(CC[C@]12C)[C@@]1(C)CCC(=O)N(C)C1=C[C@@H]3c1ccccc1 (stereo not given in full) | 2170 | > 1000 |
| CC(C)CCCC(C)C1CCC2C3CC=C4N(C)C(=O)CC[C@]4(C)C3CC[C@]12C (stereo not given in full) | – | 4.3 |
| CC(C)CCCC(C)C1CCC2C3C(CC[C@]12C)[C@@]1(C)C=CC(=O)NC1C[C@@H]3C (stereo not given in full) | 298 | 1.6 |
| CCC[C@H]1CC2N(C)C(=O)CC[C@]2(C)C2CC[C@]3(C)C(C(C)CCCC(C)C)CCC3C21 (stereo not given in full) | 580 | 20 |
| CC[C@H]1CC2N(C)C(=O)CC[C@]2(C)C2CC[C@]3(C)C(C(C)CCCC(C)C)CCC3C21 (stereo not given in full) | 330 | 5.7 |
| C=CCN1C(=O)CC[C@]2(C)C3CC[C@]4(C)C(C(C)CCCC(C)C)CCC4C3[C@@H](C)CC12 (stereo not given in full) | 1300 | 42 |
| CC(C)CCCC(C)C1CCC2C3C(CC[C@]12C)[C@@]1(C)C=CC(=O)N(C)C1C[C@@H]3C (stereo not given in full) | 125 | 2 |
| CC(C)CCCC(C)[C@H]1CCC2C3C(CC[C@@]21C)[C@@]1(C)CCC(=O)N(C)C1C[C@@H]3C (stereo not given in full) | 154 | 0.9 |
| C[C@]12CCC3C(CNC4=CC(=O)CC[C@@]43C)C1CCC2C(=O)NC(c1ccccc1)c1ccccc1 (stereo not given in full) | < 0.1 | 186 |
| CC[C@H]1C=C2NC(=O)CC[C@]2(C)C2CC[C@]3(C)C(C(C)CCCC(C)C)CCC3C21 (stereo not given in full) | 1050 | 8.6 |
| CC(C)CCCC(C)C1CCC2C3CCC4NC(=O)C=C[C@]4(C)C3CC[C@]12C (stereo not given in full) | – | 5 |
| CC(C)CCCC(C)C1CCC2C3C(CC[C@]12C)[C@@]1(C)CCC(=O)NC1=C[C@@H]3C (stereo not given in full) | 859 | 2.5 |
| CC(C)CCCC(C)C1CCC2C3CC=C4NC(=O)CC[C@]4(C)C3CC[C@]12C (stereo not given in full) | – | 19.1 |
| CC(C)CCCC(C)C1CCC2C3C(CC[C@]12C)[C@@]1(C)CCC(=O)N(C)C1C[C@@H]3c1ccccc1 (stereo not given in full) | 428 | 134 |
| CC(C)CCCC(C)C1CCC2C3CCC4N(C)C(=O)CC[C@]4(C)C3CC[C@]12C (stereo not given in full) | 218 | 1.7 |
| CC(C)CCCC(C)C1CCC2C3CCC4NC(=O)CC[C@]4(C)C3CC[C@]12C (stereo not given in full) | 218 | 2.6 |
| CCN1C(=O)CC[C@]2(C)C3CC[C@]4(C)C(C(C)CCCC(C)C)CCC4C3[C@@H](C)CC12 (stereo not given in full) | 1390 | 3.3 |
| CC[C@H]1CC2NC(=O)CC[C@]2(C)C2CC[C@]3(C)C(C(C)CCCC(C)C)CCC3C21 (stereo not given in full) | 280 | 2.7 |
| CC(C)CCCC(C)C1CCC2C3C(CC[C@]12C)[C@@]1(C)CCC(=O)NC1C[C@@H]3C (stereo not given in full) | 280 | 2.6 |
| CCC[C@H]1CC2NC(=O)CC[C@]2(C)C2CC[C@]3(C)C(C(C)CCCC(C)C)CCC3C21 (stereo not given in full) | 1100 | 9.5 |
| CC(C)CCCC(C)C1CCC2C3C(CC[C@]12C)[C@@]1(C)CCC(=O)NC1=C[C@@H]3c1ccccc1 (stereo not given in full) | 1340 | > 1000 |
| CC(C)CCCC(C)C1CCC2C3C(CC[C@]12C)[C@@]1(C)CCC(=O)N(C)C1=C[C@@H]3C (stereo not given in full) | 147 | 0.6 |
| CN1C(=O)CC[C@@H]2c3ccc(Cl)cc3CC[C@H]21 [BEXLOSTERIDE] | 1750 | 8.6 |
| CC(C)(C)NC(=O)[C@H]1CC[C@H]2[C@@H]3CC=C4C=C(C(=O)O)CC[C@]4(C)[C@H]3CC[C@]12C [EPRISTERIDE] | 0.6 | > 1000 |
| CC(C)(C)NC(=O)[C@H]1CC[C@H]2[C@@H]3CC[C@H]4NC(=O)C=C[C@]4(C)[C@H]3CC[C@]12C [FINASTERIDE] | < 0.1 | 52 |
